Source: ChEMBL document CHEMBL1124265, “Effects of D-amino acid substitution on antagonist activities of angiotensin II analogues” (J Med Chem, 1988)

What was measured:
[1] = target: Angiotensin II receptor (Homo sapiens) (UniProt P30556+P50052); assay: In vitro angiotensin II-like activity, expressed as percent relative to angiotensin II, measured in the rabbit aorta strip assay; type: functional, tissue-based; conditions: Oryctolagus cuniculus
Rattus norvegicus [2] = assay: AII-like activity, expressed as percent relative to AII (angiotensin II) was measured in the in vivo rat blood pressure assay; type: functional
Method in brief: (§1)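 Rat blood pressure assay in vivo. Residual agonist activity is expressed as percent activity relative to AII.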

Rattus norvegicus [3] = assay: Dose required for the two fold increase in the dose of AII to produce the same elevation in blood pressure as in the control period.(in vivo); type: functional
Method in brief: (§2)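 Rat blood pressure assay in vivo, using 250-g rats. ID50 is the antagonist dose, in ng/rat per min, that requires a twofold increase in the AII dose to give the same blood pressure rise as in the control period.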

Oryctolagus cuniculus [4] = species on record: Oryctolagus cuniculus; assay: pA2 value was determined in the range of competitive inhibition in the in vitro rabbit aorta strip assay; g = partial agonist at 10 ng/mL; type: functional; conditions: filed as partial agonist
Oryctolagus cuniculus [5] = species on record: Oryctolagus cuniculus; assay: AII-like activity, expressed as percent relative to AII (angiotensin II) was measured in the in vitro rabbit aorta strip assay; g = partial agonist at 10 ng/mL; type: functional; conditions: filed as partial agonist
Rattus norvegicus [6] = assay: In vivo AII-like activity, expressed as percent activity relative to AII (angiotensin II), measured in rat blood pressure assay; type: functional; method in brief: as §1
Oryctolagus cuniculus [7] = species on record: Oryctolagus cuniculus; assay: AII-like activity, expressed as percent activity relative to AII (angiotensin II), measured in rabbit aorta strip assay
Oryctolagus cuniculus [8] = species on record: Oryctolagus cuniculus; assay: In vitro AII-like activity, expressed as percent activity relative to AII (angiotensin II), measured in rabbit aorta; type: functional
Rattus norvegicus [9] = species on record: Rattus norvegicus; assay: Dose required for the two fold increase in the dose of AII to produce the same elevation in blood pressure as in the control period.; type: functional; method in brief: as §2
Rattus norvegicus [10] = assay: In vivo AII-like activity, expressed as percent activity relative to AII (angiotensin II), measured in rat blood pressure assay; g = partial agonist at 10 ng/mL; type: functional, organism-based; conditions: filed as partial agonist; method in brief: as §1

Row | Biological activity [1] [%] | Compound | ID50 (Rattus norvegicus [3]) [ng min-1 rat-1] | ID50 (Rattus norvegicus [9]) [ng min-1 rat-1] | further results
1 | -0 | CC[C@H](C)[C@H](NC(=O)[C@@H]1CCCN1C(=O)[C@@H](Cc1c[nH]cn1)NC(=O)[C@@H](NC(=O)[C@H](Cc1ccc(O)cc1)NC(=O)[C@@H](NC(=O)[C@H](CCCN=C(N)N)NC(=O)CNC)C(C)C)[C@@H](C)CC)C(=O)O | >1000 |  | Biological activity (Rattus norvegicus [2]): 0%
2 |  | CC[C@H](C)[C@H](NC(=O)[C@H](Cc1ccc(O)cc1)NC(=O)[C@@H](NC(=O)[C@H](CCCN=C(N)N)NC(=O)CNC)C(C)C)C(=O)N[C@@H](Cc1c[nH]cn1)C(=O)N1CCC[C@H]1C(=O)N[C@@H](CCc1ccccc1)C(=O)O |  |  | pA2 (Oryctolagus cuniculus [4]): Partial agonist; Biological activity (Oryctolagus cuniculus [5]): Partial agonist
3 | -0 | CC[C@H](C)[C@H](NC(=O)[C@@H]1CCCN1C(=O)[C@H](Cc1c[nH]cn1)NC(=O)[C@H](NC(=O)[C@H](Cc1ccc(O)cc1)NC(=O)[C@H](NC(=O)[C@H](CCCN=C(N)N)NC(=O)CNC)C(C)C)C(C)C)C(=O)O | >1000 |  | Biological activity (Rattus norvegicus [6]): 0%
4 |  | CC[C@H](C)[C@H](NC(=O)[C@H]1CCCN1C(=O)[C@H](Cc1c[nH]cn1)NC(=O)[C@@H](NC(=O)[C@H](Cc1ccc(O)cc1)NC(=O)[C@@H](NC(=O)[C@H](CCCNC(=N)N)NC(=O)[C@@H](N)CC(=O)O)C(C)C)[C@@H](C)CC)C(=O)O |  |  | Biological activity (Oryctolagus cuniculus [7]): 0.1%
5 |  | CC[C@H](C)[C@H](NC(=O)[C@H](Cc1ccc(O)cc1)NC(=O)[C@@H](NC(=O)[C@H](CCCN=C(N)N)NC(=O)CNC)C(C)C)C(=O)N[C@@H](Cc1c[nH]cn1)C(=O)N1CCC[C@H]1C(=O)N[C@H](Cc1ccccc1)C(=O)O |  | 12.5 | Biological activity (Oryctolagus cuniculus [8]): 0%
6 | -0 | CC[C@H](C)[C@H](NC(=O)[C@@H]1CCCN1C(=O)[C@H](Cc1c[nH]cn1)NC(=O)[C@@H](NC(=O)[C@H](Cc1ccc(O)cc1)NC(=O)[C@@H](NC(=O)[C@H](CCCN=C(N)N)NC(=O)CNC)C(C)C)[C@@H](C)CC)C(=O)O | 10 |  | 
7 |  | CC[C@H](C)[C@H](NC(=O)[C@H](Cc1ccc(O)cc1)NC(=O)[C@@H](NC(=O)[C@H](CCCN=C(N)N)NC(=O)CNC)C(C)C)C(=O)N[C@@H](Cc1c[nH]cn1)C(=O)N1CCC[C@H]1C(=O)N[C@H](C(=O)O)c1ccccc1 |  |  | Biological activity (Rattus norvegicus [10]): Partial agonist; Biological activity (Oryctolagus cuniculus [5]): Partial agonist
8 | -0 | CC[C@H](C)[C@H](NC(=O)[C@H](Cc1ccc(O)cc1)NC(=O)[C@@H](NC(=O)[C@H](CCCN=C(N)N)NC(=O)CNC)C(C)C)C(=O)N[C@@H](Cc1c[nH]cn1)C(=O)N1CCC[C@H]1C(=O)N[C@@H](C)C(=O)O |  | 15 | 
9 | -0 | CC[C@H](C)[C@H](NC(=O)[C@H](Cc1ccc(O)cc1)NC(=O)[C@@H](NC(=O)[C@H](CCCN=C(N)N)NC(=O)CNC)C(C)C)C(=O)N[C@@H](Cc1c[nH]cn1)C(=O)N1CCC[C@H]1C(=O)N[C@@H](C(=O)O)c1ccccc1 |  | 3.5 | 
10 | -0 | CC[C@H](C)[C@H](NC(=O)[C@H](Cc1ccc(O)cc1)NC(=O)[C@@H](NC(=O)[C@H](CCCN=C(N)N)NC(=O)CNC)C(C)C)C(=O)N[C@H](Cc1c[nH]cn1)C(=O)N1CCC[C@H]1C(=O)N[C@H](Cc1ccccc1)C(=O)O |  | 0 | Biological activity (Rattus norvegicus [6]): 0%
11 |  | CC[C@H](C)[C@H](NC(=O)[C@H](Cc1ccc(O)cc1)NC(=O)[C@@H](NC(=O)[C@H](CCCNC(=N)N)NC(=O)CNC)C(C)C)C(=O)N[C@@H](Cc1c[nH]cn1)C(=O)N1CCC[C@H]1C(=O)N[C@@H](C(=O)O)C(C)C |  | 50 | Biological activity (Rattus norvegicus [2]): 10
12 | -0 | CC[C@H](C)[C@H](NC(=O)[C@@H]1CCCN1C(=O)[C@H](Cc1c[nH]cn1)NC(=O)[C@@H](NC(=O)[C@H](Cc1ccc(O)cc1)NC(=O)[C@@H](NC(=O)[C@@H](CCCN=C(N)N)NC(=O)CNC)C(C)C)[C@@H](C)CC)C(=O)O | 150 |  | 
